Reference: PMC3050579 (Molecular cell, 2009)
Where no end group is shown, it is not given here.

B1: G2BR peptide (Ube2g2 binding region of gp78, amino acids 574-600) (peptide, UniProt Q9UKV5 574-600, looked up)
peptide: SADERQRMLVQRKDELLQQARKRFLNK
B3: Ube2g2 (enzyme)
chain: MAGTALKRLMAEYKQLTLNPPEGIVAGPMNEENFFEWEALIMGPEDTCFEFGVFPAILSFPLDYPLSPPKMRFTCEMFHPNIYPDGRVCISILHAPGDDPMGYESSAERWSPVQSVEKILLSVVSMLAEPNDESGANVDASKMWRDDREQFYKIAKQIVQKSLGL

Experiments:
[1] = target: Ube2g2 (UniProt P60604); assay: NMR titration
[2] = target: T1, Ube2g2 (Homo sapiens, UniProt P60604); assay: ITC of Ube2g2 with G2BR peptides; type: binding
T1 sequence (P60604 1-165): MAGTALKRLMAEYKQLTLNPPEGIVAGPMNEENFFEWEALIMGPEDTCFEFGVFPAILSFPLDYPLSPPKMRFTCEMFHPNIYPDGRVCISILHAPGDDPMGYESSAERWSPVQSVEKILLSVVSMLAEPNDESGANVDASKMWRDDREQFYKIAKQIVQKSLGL

[3] = target: T1, Ube2g2; assay: NMR titration of Ube2g2 with G2BR peptides; type: binding; settings: peptide with Ube2g2, 50 mM Tris, 2 mM TCEP, pH 7.5, 25°C
In short: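 Samples are in 50 mM Tris, 2 mM TCEP, pH 7.5, run at 25°C on 600 and 800 MHz spectrometers with triple-resonance cryoprobes. G2BR peptide is titrated into Ube2g2 and chemical shift perturbations of Ube2g2 resonances are mapped, backed by intermolecular NOESY, to define the binding surface.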

[4] = target: T2, Ube2g2:G2BR complex (Homo sapiens, UniProt P60604+Q9UKV5); assay: NMR titration of Ube2g2:G2BR complex with gp78 RING finger; type: binding; settings: for NMR Exchange timescale: Ube2g2:G2BR complex, pH 7.5, 25°C
T2 sequence (P60604 1-165): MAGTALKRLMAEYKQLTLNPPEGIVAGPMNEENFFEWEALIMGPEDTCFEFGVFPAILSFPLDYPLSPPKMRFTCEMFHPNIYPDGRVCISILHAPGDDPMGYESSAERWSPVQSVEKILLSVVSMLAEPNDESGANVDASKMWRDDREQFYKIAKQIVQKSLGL
T2 sequence (Q9UKV5 574-600 partner limits assumed): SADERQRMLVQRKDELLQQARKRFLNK
In short: (§1)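 Purified gp78 RING finger is titrated into free Ube2g2 or the Ube2g2:G2BR complex in 50 mM Tris, 2 mM TCEP, pH 7.5, at 25°C, using 600 and 800 MHz spectrometers. Shifts of Ube2g2 peaks from free toward bound positions are followed. Kd comes from fitting peak positions against ligand:protein concentration.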

[5] = target: T1, Ube2g2; assay: Ubiquitin loading of Ube2g2; type: biochemical
[6] = system: Ube2g2Δ96-108; assay: Ubiquitin loading of Ube2g2Δ96-108; type: biochemical; settings: Ube2g2Δ96-108, printed 'almost 75%'; 4 μM G2BR, 30°C
[7] = system: Ube2g2Δ96-108; assay: Binding of G2BR to Ube2g2Δ96-108
[8] = system: GST-gp78CΔ577-643; assay: Autoubiquitylation of GST-gp78CΔ577-643 with Ube2g2; type: biochemical, human; settings: GST-gp78CΔ577-643, bead-bound, Ube2g2, E1; anti-ubiquitin immunoblot
In short: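 Glutathione Sepharose-bound GST fusion of the gp78 cytoplasmic tail truncated at aa 577, at the start of the G2BR, is incubated 90 min with Ube2g2 and E1, with or without synthetic or recombinant G2BR-derived peptides added in trans. After washing, ubiquitylated bead-bound material is resolved by SDS-PAGE and immunoblotted with anti-ubiquitin.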

[9] = system: Ub-GFP-His6; assay: Ubiquitylation of Ub-GFP-His6 by gp78 cytoplasmic domain constructs; type: biochemical; settings: ~500 nM Ub-GFP-His6, Flag-tagged ubiquitin
In short: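 Purified, bacterially expressed Ub-GFP-His6 (~500 nM) served as substrate for glutathione Sepharose-bound GST-gp78 lacking aa 577-643. Reactions were stopped with 2% SDS (final). After 10 min, samples were diluted to 0.1% SDS with 8 M urea in 50 mM Tris pH 7.4. Substrate was recovered on Ni2+ beads, washed, eluted and resolved by SDS-PAGE. In controls, substrate was added after termination; some reactions ran 60 min.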

[10] = system: UbcH5B; assay: Ubiquitylation by HsHRD1, Trc8 and GST-gp78CΔ577-643 with UbcH5B as E2; type: biochemical; settings: HsHRD1, Trc8 and GST-gp78CΔ577-643, UbcH5B as E2, G2BR added
In short: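 GST fusions of the HsHRD1 or Trc8 cytoplasmic tails, or of truncated gp78, were bound to glutathione Sepharose. They were incubated 90 min with E1 and the indicated E2, with or without the indicated peptides. Beads were then washed, and bead-bound ubiquitylated material was resolved by SDS-PAGE and immunoblotted with anti-ubiquitin.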

[11] = system: Ube2g2:RING finger; assay: Fraction of Ube2g2 bound to gp78 RING finger in discharge reactions; type: binding; settings: 8 μM gp78 RING finger, peptide 4 μM
[12] = system: gp78 RING finger; assay: Binding of G2BR to gp78 RING finger; parameters: species or system human; settings: in the gp78 RING finger:Ube2g2:G2BR complex, separate binding experiments
[13] = target: Ube2g2:G2BRΔN complex (UniProt P60604); assay: NMR titration
[14] = target: Ube2g2 (UniProt P60604); assay: ITC
[15] = target: UbcH5C; settings: ref Brzovic et al., 2006; cited from earlier work
[16] = target: B3; assay: ITC
[17] = target: B3; assay: ITC; remark: listed apart in the source
[18] = target: B3; assay: NMR titration
[19] = target: T1, Ube2g2; assay: NMR titration of Ube2g2 with gp78 RING finger; type: binding; settings: Ube2g2 without G2BR, pH 7.5, 25°C
In short: as §1

[20] = target: Ube2g2:G2BRΔN; assay: NMR titration of Ube2g2:G2BRΔN complex with gp78 RING finger; type: binding; settings: Ube2g2 in presence of G2BRΔN, pH 7.5, 25°C
In short: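 For the NMR titration, samples were in 50 mM Tris, 2 mM TCEP, pH 7.5, at 25°C, on 600 and 800 MHz spectrometers with cryoprobes. gp78 RING finger was added stepwise, and Ube2g2 peak shifts from the free toward the bound position were followed. Kd was obtained by fitting peak positions against ligand:protein concentration ratio.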

[21] = target: Ube2g2~Ub (Homo sapiens, UniProt P60604); assay: Discharge of ubiquitin from Ube2g2~Ub; type: biochemical; settings: 8 μM gp78 RING finger, Ub 80 μM, 50 mM Tris pH 7.4, 25°C
[22] = target: B3; assay: NMR titration; remark: listed apart in the source
[23] = target: T3, Ube2g2:G2BR complex ( | human, UniProt P60604 1-165; Q9UKV5 574-600); assay: NMR titration
T3 sequence 1: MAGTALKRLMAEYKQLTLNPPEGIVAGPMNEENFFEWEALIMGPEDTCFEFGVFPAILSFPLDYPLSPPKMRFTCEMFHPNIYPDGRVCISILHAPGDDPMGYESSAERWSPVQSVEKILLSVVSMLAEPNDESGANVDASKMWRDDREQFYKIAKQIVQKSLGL
T3 sequence 2: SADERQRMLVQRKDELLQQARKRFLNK

[24] = target: B1; assay: NMR titration

## G2BRΔC (peptide)
[1]
  Kd: 192 µM

## SADERQRMLVQRKDELLQQARKRFLNK [G2BR]
[2]; ITC, 25°C
  ΔG (free energy change): -10.45 kcal/mol
  ΔH: -56.3(±0.01) kJ mol^-1
  ΔS: -41.8(±0.04) J K^-1 mol^-1T^-1
[2]; versus ubiquitin (~300 μM)
  higher affinity for Ube2g2 of G2BR than of ubiquitin: over 10,000 fold
[3]
  NMR Exchange timescale: slow exchange and slow
[4]; Ube2g2:G2BR versus Ube2g2, abstract
  increase in affinity between the E2 and RING finger caused by G2BR binding: ~ 50 fold
[5]; 12°C, with G2BR
  E2 loading with ubiquitin: almost no detectable loading
[5]; 30°C, 4 μM (saturating) peptide, 100 nM E1, Ub K0, versus Scr, average of two experiments
  effect on rate of E2 loading with ubiquitin: marked decrease in the rate of E2 loading
[5]; in presence of G2BR (discussion)
  formation of Ube2g2~Ub: substantial delay in formation of Ube2g2~Ub
[6]
  decrease of the G2BR effect on ubiquitin loading by deletion of aa 96-108: ~75%
[7]
  G2BR binding to Ube2g2Δ96-108: G2BR binding was retained
[8]
  effect of peptide in trans on ubiquitylation of truncated gp78: marked increase in ubiquitylation of truncated gp78
[9]
  effect of G2BR on ubiquitylation of Ub-GFP-His6 by GST-gp78CΔ577-643: substantially increased
[10]
  effect on ubiquitylation with UbcH5B: not increased
[11]
  Ube2g2 bound (Ube2g2:RING finger): > 50%
[12]
  RING finger - G2BR direct interaction: do not directly interact

## gp78 RING finger (aa 313-380) (from UniProt Q9UKV5 313-380) (domain or fragment)
[13]
  Kd: 29 µM

## G2BRΔN (peptide)
[14]
  Kd: 0.74 µM
  dH: -2.34 kcal/mol

## ubiquitin
[15]
  Kd: ~300 µM

## B1
[16]
  stoichiometry N: 1
[17]
  Kd: 0.021 ± 0.004 µM
  dH: -13.456 ± 0.00239 kcal/mol
[18]
  Kd: < 1 µM

B2: gp78 RING finger (aa 313-380) (domain or fragment, human, UniProt Q9UKV5 313-380, looked up)
chain: KNYLRVVGNMEARFAVATPEELAVNNDDCAICWDSMQAARKLPCGHLFHNSCLRSWLEQDTSCPTCRM
[19]
  NMR Exchange timescale: fast exchange
[19]; listed as gp78-RING
  NMR Exchange timescale: fast
[4]
  NMR Exchange timescale: fast exchange
[4]; listed as gp78-RING
  NMR Exchange timescale: fast
[4]; Ube2g2:G2BR versus Ube2g2
  decrease of Kd of gp78 RING finger for Ube2g2 in presence of G2BR: ~ 48 fold
[20]; 50 mM Tris, 2 mM TCEP
  Kd: 29 µM
[20]
  NMR Exchange timescale: fast
[21]
  loss of Ub-bound Ube2g2: markedly accelerated
[22]
  Kd: 144 ± 10 µM
[23]
  Kd: 3 ± 1 µM

## B3
[24]
  stoichiometry N: 1
